Drawing on ChEMBL document CHEMBL1156262, “Substituted benzothiophene or benzofuran derivatives as a novel class of bone morphogenetic protein-2 up-regulators: synthesis, structure-activity relationships, and preventive bone loss efficacies in senescence accelerated mice (SAMP6) and ovariectomized rats” (J Med Chem, 2010), this text covers Activity for 26 molecules.

The assay in a line: Induction of BMP2 expression in mouse calcarial MC3T3-E1 cells stably transfected with mouse BMP2 promotor-luciferase assessed as upregulation rate at 4 uM. Type of assay: functional, cell-based. In a few lines:
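Reporter assay in murine calvarial MC3T3-E1 cells stably carrying the mouse BMP-2 promoter fused to firefly luciferase (pGL4BMP-2). Cells grown in DMEM with 10% heat-inactivated FBS at 37 °C and 5% CO2. Test compounds at 4.0 μM; lovastatin at 0.4 μM as positive control; 0.1% DMSO as negative control. Up-regulation rate = (RLU of test − RLU of negative control)/RLU of negative control × 100.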

Consider `CC(=O)c1cc2ccccc2o1`, for which the Activity is 33.5%. In the case of `O=C(/C=C/c1ccccc1Cl)c1cc2ccccc2o1` it was 1.8%. In the case of `O=C(/C=C/c1ccccc1)c1cc2ccccc2o1` it was 24.4%; in that of `CCOC(=O)c1cc2cc(Cl)cc(Cl)c2o1`, -1.6%; in that of `O=C(/C=C/c1ccccc1)c1cc2ccccc2s1`, 15.4%. In the case of `C[S+]([O-])CC(=O)c1cc2cc3c(cc2s1)OCO3` (stereo unspecified) it was 0.6%; in that of `CS(=O)(=O)CC(=O)c1cc2cc3c(cc2s1)OCO3`, -9.3%.

Take `COc1cc2cc(C(C)=O)sc2cc1OC`: the Activity was 37.1%. With `CCOC(=O)c1ccc2sc(C(=O)/C=C/c3ccc(OC)c(OC)c3)cc2c1`, the Activity was -9.6%.

For `CCOC(=O)c1cc2cccc(OC)c2o1`, the Activity is 12.4%. With `CCOC(=O)c1cc2cc(C(=O)OC)ccc2s1` the figure was 49.8%. With `C[S+]([O-])CC(=O)c1cc2ccccc2o1` (stereo unspecified), the Activity was 3.9%. Take `CCOC(=O)c1ccc2sc(C(=O)/C=C/c3ccc(OC)c(OC)c3OC)cc2c1`: the Activity is -21.5%.

As to `C[S+]([O-])CC(=O)c1cc2c(Cl)cccc2s1` (stereo unspecified), the Activity was 18.5%. In the case of `CS(=O)(=O)CC(=O)c1cc2ccccc2s1`, the Activity was 5.1%. In the case of `CCOC(=O)c1cc2cccc(F)c2o1` it was -18.1%; in that of `CCOC(=O)c1cc2ccccc2o1`, 7.1%. With `CCOC(=O)c1cc2cc(OC)c(OC)cc2s1`, the Activity was 49.9%. In the case of `O=C(/C=C/c1ccccc1Cl)c1cc2ccccc2s1` it was 2%. In the case of `CCOC(=O)c1ccc2sc(C(=O)/C=C/c3ccccc3)cc2c1` it was 12.6%; in that of `COC(=O)c1ccc2sc(C(C)=O)cc2c1`, 41.4%.

`CCOC(=O)c1ccc2sc(C(=O)/C=C/c3ccc(OC)cc3)cc2c1`: the Activity is 1.7%. With `CCOC(=O)c1cc2c(Cl)cccc2s1` the figure was -0.6%; with `CCOC(=O)c1cc2ccccc2s1`, 8.2%; with `COc1cc2cc(C(=O)C[S+](C)[O-])sc2cc1OC` (stereo unspecified), 13.5%.

For `CCOC(=O)c1ccc2sc(C(=O)/C=C/c3ccccc3Cl)cc2c1`, the Activity is 24%.
